The results in this text go back to ChEMBL document CHEMBL4513216, “Probing the Open Global Health Chemical Diversity Library for Multistage-Active Starting Points for Next-Generation Antimalarials” (ACS Infect Dis, 2020).

A short description of this series: Toxicity liver stage against HepG2, at 10uM. The class given is cell-based. The arrangement: test concentration 10 uM, cell line HepG2-A16-CD81EGFP. The note with it: human, HepG2-A16-CD81EGFP cells; read-out: INHIBITION
Put shortly:
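Uninfected HepG2-A16-CD81EGFP cells, 3 × 10^3 per well, 1536-well, plated on prespotted compound at 10 μM final, parasite-free screening media added to match infected plates; puromycin 10 μM positive, DMSO 0.5% negative; run in parallel with 48 h PbLuc assay at 37 °C, 5% CO2; viability by CellTiter-Glo luminescence, normalized to controls.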
As for `O=C(CN1CCN(C(=O)c2ccccc2)CC1)Nc1ncc(Br)cc1Br`, the cytotoxicity at 10 µM worked out at 8.63%.
As to `O=C(NC[C@H]1COCc2nc3cc(F)ccc3n21)c1cccnc1`, the cytotoxicity at 10 µM is -1.23%.
As for `CN1CCC(N2CCC[C@H]2c2nc(-c3cncnc3N)no2)CC1`, the cytotoxicity at 10 µM was -5.33%.
Consider `Cc1cccc2c1nc1n2[C@@H](CNC(=O)c2cncnc2)COC1`, for which the cytotoxicity at 10 µM amounted to 1.53%.
As for `Cc1nnc(NC(=O)CSCc2cc(=O)n3ccccc3n2)s1`, the figure is 1.5%; as for `COc1cc2c(cc1OC)C(=O)C(Sc1nnc(C)o1)C2` (stereo unspecified), 0.372%.
Turning to `Cc1cc(C)c(S(=O)(=O)Nc2c(C)nc(N3CCCC3)nc2C)cc1C`, the cytotoxicity at 10 µM was 3.62%.
The result for `CCOCC1C[C@@H]2OCCN(C(=O)c3ccc[nH]3)[C@H]2C1` (stereo partly specified) reads -1.86%; that for `CN1C(=O)CC2(CCN(S(=O)(=O)N(C)C)CC2)c2ccccc21`, 0.688%; that for `O=C(C[C@@H]1COC[C@H]2CN(Cc3ccncc3)C[C@@H]12)N1CCCC1`, -2.3%.
As for `CN(C)CCCNC(=O)c1ccccc1NC(=O)c1cc(Cl)ccc1Cl`, the figure is -17%; as for `CCC(=O)N1CCN(c2nc(C)nc3c(C)nn(C)c23)CC1`, 12.4%.
In the case of `CC(=O)Nc1ncc(S(=O)(=O)Nc2cccc(C)c2)s1`, the cytotoxicity at 10 µM was 7.63%.
Consider `N#Cc1cn[nH]c1NCc1cc(Br)ccc1O`, for which the cytotoxicity at 10 µM was -7.29%.
The result for `CN(C)c1nccc(C2CCN(C3CCCCC3O)CC2)n1` (stereo unspecified) reads 1.98%.
Take `O=S1(=O)NC2(CCCN(Cc3ccc(Cl)cc3)C2)COc2ccccc21` (stereo unspecified): the cytotoxicity at 10 µM was 15.2%.
The result for `O=C1Nc2ccccc2CC12CCCN2Cc1ccccn1` (stereo unspecified) reads -17.1%; that for `CC(C)C(NC(=O)c1nc(N2CCOCC2)ncc1Cl)c1cccs1` (stereo unspecified), -44.3%.
As for `Cc1nc(-c2cccs2)ccc1C(=O)N1CCN(CCO)CC1`, the figure is -56%; as for `CCC(=O)Nc1ccc(F)cc1OC`, -26.1%.
As for `CC(C)c1noc(C(C)N2CCN(Cc3noc(C4CC4)n3)CC2)n1` (stereo unspecified), the figure is 3.01%; as for `CC(C(=O)Nc1cccc(F)c1)N(C)CCN1CCOCC1` (stereo unspecified), -9.19%; as for `Cc1nn(C)c(C)c1S(=O)(=O)N(CC(N)=O)CC(C)C`, 10.5%.
Take `CS(=O)(=O)NCCNC(=O)C1(c2ccc(F)cc2)CC1`: the cytotoxicity at 10 µM was 1.93%.
In the case of `O=C(CSc1ccc2c(c1)OCCO2)NS(=O)(=O)c1cc(F)ccc1F`, the cytotoxicity at 10 µM is -3.47%.
With `Cc1cc(NC(C)C(=O)N2CCN(c3ncccn3)CC2)ccc1F` (stereo unspecified), the cytotoxicity at 10 µM is 7.77%.
As for `Cc1ccc(OCC(=O)Nc2ncccc2OC(F)F)cc1`, the figure is 6.42%; as for `Cc1ccc(C(O)CNC(=O)c2cccnc2O)cc1` (stereo unspecified), 11%; as for `Cc1n[nH]c(C2CN(C(=O)c3ccc(Cl)o3)CCO2)n1` (stereo unspecified), -5.59%.
Turning to `COCC(C)NC(=O)NCCc1cccc(OC)c1O` (stereo unspecified), the cytotoxicity at 10 µM was found to be 7.87%.
The result for `Cc1occc1C(=O)NCCOc1ccc(C(F)(F)F)cn1` reads -7.62%.
The result for `COc1ccccc1C(C)(C)NCc1ccco1` reads 5.95%; that for `CCN(Cc1cnn(C)c1)S(=O)(=O)N1CCCC1c1ccco1` (stereo unspecified), -3.55%.
The result for `COC(=O)c1cc(C(=O)N2CCc3ccc(F)cc3C2C)ccn1` (stereo unspecified) reads 10.5%; that for `CS(=O)(=O)NC1CCN(C(=O)CCn2cccn2)CC1`, -7.74%.
As to `COCCCNS(=O)(=O)c1cc(C)sc1C`, the cytotoxicity at 10 µM was -11.6%.
On to `CCN(CC)S(=O)(=O)c1ccc(C(F)(F)F)cc1C#N`, for which the cytotoxicity at 10 µM is -13.4%.
The result for `CC1CCN(C(=O)Cc2ccc(S(=O)(=O)C(F)F)cc2)CC1` reads 2.98%; that for `Cc1nnc(CN(C)CC2CCCCC2)o1`, 15.6%; that for `CCNC(=O)NC1CN(Cc2ccncc2Cl)C[C@@H]1OC` (stereo partly specified), 1.85%.
The result for `NC(=O)Nc1cc(Br)cnc1OCC(F)(F)F` reads 8.28%.
The result for `NC(=O)c1cccc(CCNCc2cccs2)c1` reads 1.68%.
In the case of `O=C(Cn1cc(I)cn1)NCC1CCC1`, the cytotoxicity at 10 µM is 14.5%.
The result for `CCC(=O)NC1CCCN(Cc2ccc(NC(C)=O)cc2)C1` (stereo unspecified) reads -47.9%; that for `O=C(Nc1ccnn1Cc1ccc(Cl)cc1)C1CCS(=O)(=O)C1` (stereo unspecified), 10.9%; that for `CS(=O)(=O)Cc1nc(CN2CC=C(c3ccccc3)CC2)cs1`, 5.27%.
The result for `NC(=O)C1Cn2ccnc2C2(CCN(C(=O)c3ccncc3)CC2)O1` (stereo unspecified) reads -103%.
As for `Cc1nc(CN2Cc3cn(C)nc3C(COCC3CC3)C2)cs1` (stereo unspecified), the figure is -68.9%; as for `CO[C@@H]1CCN(S(=O)(=O)c2cccs2)[C@H]1Cc1ccccc1`, -78%; as for `CN(C)C(=O)NC1COC2(CCN(Cc3ccco3)CC2)C1` (stereo unspecified), -72.4%.
Turning to `CC(=O)N1CCCC2(C1)CN(C(=O)c1ccncc1)CCO2` (stereo unspecified), the cytotoxicity at 10 µM was -78.7%.
As for `CNC(=O)[C@@]12CCO[C@@H]1CCN(S(=O)(=O)c1cccc(F)c1)C2`, the figure is -73.8%; as for `COCCN1CCC12CCN(C(=O)c1ccc3[nH]ccc3c1)C2` (stereo unspecified), -82.6%.
Turning to `CCOC1COC2(CCN(S(=O)(=O)c3cccc(C)c3)CC2)C1` (stereo unspecified), the cytotoxicity at 10 µM is -79.8%.
The result for `Cc1cccc(N2CCN(CCC(=O)NCc3cccnc3)CC2)c1` reads -9.2%; that for `C[C@H](NC(=O)c1cnc(-c2ccccc2)nc1O)C(N)=O`, 7.06%.
As for `CNc1cc(C)nc(N2CCC3(CC2)[C@H](O)C[C@@H]3OCCN(C)C)n1`, the cytotoxicity at 10 µM is -1.26%.
For the compound `Oc1cc(CN2CCC(O)(Cn3ccnc3)CC2)nc2c(Cl)cccc12`, the cytotoxicity at 10 µM was -60.8%.
The result for `COc1ncc(-c2ccc(O)cc2)c(OC)n1` reads -2.42%; that for `Cc1ccc(CN(Cc2ccccn2)C(=O)C2CCCCCN2C)s1` (stereo unspecified), -20.2%.
`CN(Cc1ccncn1)C(=O)c1cccc(CCC(C)(C)O)c1`: the cytotoxicity at 10 µM is -4.27%.
As for `CN(Cc1nc(Cc2cccc(C(F)(F)F)c2)no1)C(C1CC1)C1CC1`, the figure is 0.92%; as for `NCC1Cc2cccc(-c3ccc(O)c(F)c3)c2O1` (stereo unspecified), -40.2%; as for `CN(Cc1cnc(N)nc1)C(=O)c1coc(COc2ccccc2)n1`, 1.58%.
As to `Cc1cc(CN2CCC(CNC(=O)Cc3ccc(F)cc3)C2)[nH]n1` (stereo unspecified), the cytotoxicity at 10 µM is -139%.
The result for `CCOc1cccc(CN2CCCn3nc(CNS(C)(=O)=O)cc3C2)c1` reads -4.01%; that for `COc1cccc2c1OCCCN(c1nc(N)nc3c1CCNC3)C2`, 0.944%; that for `COCC(=O)N1CCCC1c1ccc(C(=O)NCCN2CCCCC2)s1` (stereo unspecified), 4.26%.
The result for `C[C@@H]1CN(CC(C)(C)N2CCOCC2)CC[C@@]1(O)C1CCOCC1` reads -1.71%; that for `O=C(c1cccnc1)N1CCC(Oc2cccc(C(F)(F)F)c2)CC1`, 7.19%; that for `O=C(NC1CCOCC1)c1cccc(C2CCCNC2)c1` (stereo unspecified), 2.58%.
The result for `Cc1nc(-c2c(-c3ccccc3)ncn2CCCN2CCOCC2)c[nH]1` reads -6.76%.
Regarding `Cc1cnn(CC(=O)N2CCC3(CCC(=O)N(CC(C)O)C3)CC2)c1` (stereo unspecified), the cytotoxicity at 10 µM is 3.05%.
The result for `Cc1ccc(-c2nc(C(=O)N(C)C3CCN(C)CC3)cs2)c(C)c1` reads -7.07%.
For the compound `CC(C(=O)N1CCCN(Cc2ccc(C#N)cc2)CC1)n1cncn1` (stereo unspecified), the cytotoxicity at 10 µM is 2.6%.
The result for `CCn1cnnc1C1CCN(C(=O)c2cnc(C)s2)CC1` reads -8.45%; that for `c1cn(-c2ccc(CN3CCOC(Cn4cncn4)C3)cc2)cn1` (stereo unspecified), 1.25%; that for `Cc1nn(-c2ccccc2)cc1C(=O)N1CCCC(n2ccnc2C)C1` (stereo unspecified), -3.11%.
As for `Cc1ncccc1-c1cc2cccnc2n1CCCNC(=O)C(C)(C)C`, the figure is 12.8%; as for `Cc1ccc(CN(CCN(C)C)Cc2c(C)nc3sccn23)o1`, 3.08%.
The result for `CCN(C(=O)c1ccc2nnc(C3CCN(C)C3)n2c1)C(C)C` (stereo unspecified) reads -112%; that for `c1cncc(CN2CCN3C[C@H](Oc4cncnc4)C[C@H]3C2)c1`, -100%; that for `O=C(C1=CCCCC1)N1CCO[C@H]2[C@H](Oc3ccccn3)CC[C@@H]21`, 5.08%.
As to `Cc1cccc(CN2CCCC3(CCN(CC(=O)N(C)C)C3=O)C2)n1` (stereo unspecified), the cytotoxicity at 10 µM is -119%.
As for `O=C(N[C@H]1CN(Cc2cccs2)[C@@H]2CCCO[C@H]12)c1cccnc1`, the figure is -5.24%.
The result for `COC(=O)CN1CC2(CCNCC2)COc2ccccc2S1(=O)=O` reads -11.7%; that for `Cc1ccc(CN2CCc3onc(COc4cccnc4)c3C2)s1`, 5.98%.
Turning to `Cc1nnc([C@]23COC[C@H]2CN(Cc2cccs2)C3)o1`, the cytotoxicity at 10 µM was -3.34%.
With `c1ccc(NCc2cnc3n2CCN(CC2CCOC2)CC3)nc1` (stereo unspecified), the cytotoxicity at 10 µM is -76.5%.
The result for `O=C(NC1CC2(CCN(CCO)CC2)c2ccccc21)c1ccsc1` (stereo unspecified) reads -14.2%; that for `O=C(c1ccncc1)N1CCc2ncnc(C3CC3)c2CC1`, -75.6%; that for `O=C(NCc1ccco1)[C@@]12CCO[C@@H]1CCN(c1ncccn1)C2`, 0.864%.
The result for `Cc1ccc(N2CCN(CC3CC3)C3(CCN(C(C)C)CC3)C2=O)cn1` reads 16%.
As for `O=C(O)c1cnc2c(Br)cccc2c1O`, the figure is 15.5%; as for `COc1cccc(CSC=C2Nc3ccccc3S(=O)(=O)N2)c1`, 3.7%.
With `N#Cc1ccccc1C(=O)N1C[C@@H]2CC[C@H]1CN(Cc1ccccc1)C2`, the cytotoxicity at 10 µM came out at 1.43%.
